Measured values taken from article PMC9335275 (Proceedings of the National Academy of Sciences of the …, 2022).
pEC50: −log10 of the molar value. Where two headings read alike, the source gives them in different places.

Assays:
[1] = biological target: T1, NPR-B receptor on NIH3T3 cells (Mus musculus, UniProt Q6VVW5); experiment: 3T3 cell NPR-B guanylate cyclase assay; type: cell-based
T1 sequence (Q6VVW5 23-1047 limits assumed): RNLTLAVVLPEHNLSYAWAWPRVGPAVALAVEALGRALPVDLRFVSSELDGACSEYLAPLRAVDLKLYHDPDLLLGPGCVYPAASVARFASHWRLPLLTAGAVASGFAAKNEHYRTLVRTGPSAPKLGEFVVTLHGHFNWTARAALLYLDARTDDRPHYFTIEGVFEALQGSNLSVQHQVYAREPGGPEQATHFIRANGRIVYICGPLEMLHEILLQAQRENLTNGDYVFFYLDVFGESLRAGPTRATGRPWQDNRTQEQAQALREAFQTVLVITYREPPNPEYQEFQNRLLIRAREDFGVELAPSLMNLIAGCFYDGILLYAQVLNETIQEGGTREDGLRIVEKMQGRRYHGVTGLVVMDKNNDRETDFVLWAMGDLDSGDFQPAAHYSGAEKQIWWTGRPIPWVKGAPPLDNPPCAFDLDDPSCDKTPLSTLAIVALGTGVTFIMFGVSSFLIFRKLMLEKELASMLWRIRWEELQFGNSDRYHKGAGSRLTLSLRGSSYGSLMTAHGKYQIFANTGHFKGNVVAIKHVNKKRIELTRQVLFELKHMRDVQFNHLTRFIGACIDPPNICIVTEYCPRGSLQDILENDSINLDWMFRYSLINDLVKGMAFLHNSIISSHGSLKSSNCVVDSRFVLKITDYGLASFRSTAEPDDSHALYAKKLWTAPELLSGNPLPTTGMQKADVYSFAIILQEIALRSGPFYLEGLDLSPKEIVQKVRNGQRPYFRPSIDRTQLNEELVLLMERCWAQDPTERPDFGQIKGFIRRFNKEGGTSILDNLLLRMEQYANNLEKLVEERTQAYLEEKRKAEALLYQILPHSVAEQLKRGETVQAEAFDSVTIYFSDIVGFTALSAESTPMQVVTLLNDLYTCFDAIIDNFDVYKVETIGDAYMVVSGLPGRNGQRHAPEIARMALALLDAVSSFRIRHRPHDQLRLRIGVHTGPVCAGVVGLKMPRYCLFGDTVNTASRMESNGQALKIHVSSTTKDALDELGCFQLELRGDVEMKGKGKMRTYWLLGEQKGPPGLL

[2] = In vitro degradation at pH 7.4, 37 °C, HPLC analysis; type: physicochemical
[3] = tested on: 3-wk-old FVB/nJ male mice; experiment: Growth; type: in vivo, mouse; conditions: QD 70 nmol/kg SC, 5 wk, n = 6
In short: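 Wild-type male FVB/nJ mice, 3 wk old, groups of 6, were given SC injections once daily of 70 nmol/kg peptide or vehicle for 5 wk. Total body length was nasoanal plus tail length, measured in anesthetized mice positioned with head extended, nose on a horizontal guideline and tail straight. Length change over the period was compared with the vehicle group.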

[4] = Body weight of treated mice; type: in vivo, mouse; conditions: 3-wk-old FVB/nJ male mice, various regimens
In short: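 Wild-type male FVB/nJ mice, 3 wk old, about 15 g. Groups received one of: vehicle, daily SC 70 nmol/kg peptide, or microsphere-conjugated peptide. Conjugate dosing was weekly, biweekly or a single dose, either as constant nmol per mouse or as µmol/kg by body weight. Body weights of treated and untreated animals were followed over the study.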

[5] = biological target: T1, NPR-B receptor on NIH3T3 cells; conditions: read-out: EC50, reported; literature values; cited from earlier work
[6] = literature value; cited from earlier work
[7] = monkeys, 12 nmol/kg; cited from earlier work
[8] = mice, QD 70-nmol/kg dose; cited from earlier work
mice = conditions: 70 nmol/kg; cited from earlier work
monkeys = conditions: 12 nmol/kg; cited from earlier work
children with ACH = conditions: once daily 15 μg/kg SC; cited from earlier work

pEC50 [1]: 7.96
degradation t1/2 ([2]; 100 µM, 10 mM sodium phosphate, 0.13 M NaCl, pH 7.4, 37 °C, HPLC): ~170 h
t1/2 for degradation ([2]; physiological pH and temperature): ≤ 1 wk
Compound: CC[C@H](C)[C@@H]1NC(=O)[C@H](CCCNC(=N)N)NC(=O)[C@H](CC(=O)O)NC(=O)[C@H](CC(C)C)NC(=O)[C@H](CCCCN)NC(=O)[C@H](CC(C)C)NC(=O)CNC(=O)[C@H](Cc2ccccc2)NC(=O)[C@@H](NC(=O)CNC(=O)[C@H](CCCCN)NC(=O)[C@H](CO)NC(=O)[C@H](CC(C)C)NC(=O)CNC(=O)[C@H](CCCCN)NC(=O)[C@H](CCCCN)NC(=O)[C@H](CC(N)=O)NC(=O)[C@H](C)NC(=O)CNC(=O)[C@H](CCCCN)NC(=O)[C@H](Cc2ccc(O)cc2)NC(=O)[C@H](CCCCN)NC(=O)[C@H](CCCNC(=N)N)NC(=O)[C@H](C)NC(=O)[C@H](CC(N)=O)NC(=O)[C@@H]2CCCN2C(=O)[C@H](Cc2c[nH]cn2)NC(=O)[C@H](CCC(=O)O)NC(=O)[C@H](CCC(N)=O)NC(=O)CNC(=O)[C@@H]2CCCN2)CSSC[C@@H](C(=O)O)NC(=O)CNC(=O)[C@H](CC(C)C)NC(=O)CNC(=O)[C@H](CO)NC(=O)[C@H](CCSC)NC(=O)[C@H](CO)NC(=O)CNC1=O [vosoritide]
growth (TBL) exceeding that of the vehicle control group at study end [3]: 100%
body weights of treated versus untreated mice [4]: no difference
pEC50 [5]: 8.31
Cmax [6]: ~5 nM
Cmax [7]: ~10 nM
Cmax [8]: 200 nM
blood pressure and heart rate (mice): acute decreases in blood pressure and increases in heart rate within acceptable limits
systemic BP or HR (monkeys): no changes in systemic BP or HR
annualized growth velocity (children with ACH): sustained increase in the annualized growth velocity
side effect profile (children with ACH): mild side effect profile
